Assay results taken from ChEMBL document CHEMBL1148725, “2,2,2-Trichloro-N-({2-[2-(dimethylamino)ethyl]-1,3-dioxo-2,3-dihydro-1H-benzo[de]isoquinolin- 5-yl}carbamoyl)acetamide (UNBS3157), a novel nonhematotoxic naphthalimide derivative with potent antitumor activity” (J Med Chem, 2007).
Activity calls are given as the source filed them. The rule behind the calls is not given here.

How the values were obtained:
Mus musculus [1] = test: Hematotoxicity in B6D2F1 mouse assessed as platelet count at 10 mg/kg, po; assay type: organism-based; design: dose 10 mg/kg, route oral; conditions: in vivo
Mus musculus [2] = test: Hematotoxicity in B6D2F1 mouse assessed as platelet count at 20 mg/kg, po; assay type: organism-based; design: dose 20 mg/kg, route oral; conditions: in vivo
Mus musculus [3] = test: Hematotoxicity in B6D2F1 mouse assessed as platelet count at 40 mg/kg, po; assay type: organism-based; design: dose 40 mg/kg, route oral; conditions: in vivo
[4] = Antiproliferative activity against Hs683 cells after 72 hrs by MTT assay; assay type: functional, cell-based, Homo sapiens, Hs 683
In short: (§1)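 Cells cultured with each compound for three days; growth then read by the MTT colorimetric assay and reported as IC50 (µM).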

[5] = Antiproliferative activity against U373MG cells after 72 hrs by MTT assay; assay type: functional, cell-based, Homo sapiens, U-373MG ATCC; in short: as §1
HCT-15 = test: Antiproliferative activity against HCT15 cells after 72 hrs by MTT assay; assay type: functional, cell-based, Homo sapiens; in short: as §1
LoVo = test: Antiproliferative activity against LoVo cells after 72 hrs by MTT assay; assay type: functional, cell-based, Homo sapiens; in short: as §1
A549 = test: Antiproliferative activity against A549 cells after 72 hrs by MTT assay; assay type: functional, cell-based, Homo sapiens; in short: as §1
MCF7 = test: Antiproliferative activity against MCF7 cells after 72 hrs by MTT assay; assay type: functional, cell-based, Homo sapiens; in short: as §1
[6] = Toxicity in ip dosed B6D2F1 mouse; assay type: organism-based; conditions: in vivo
In short: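 Acute MTD was set by a single i.p. dose to groups of three healthy female B6D2F1 mice, at 2.5, 5, 10, 20, 40, 80 and 160 mg/kg. The MTD is the dose just below the lowest dose that killed at least one mouse.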

L1210 [7] = test: Antitumor activity in L1210 cells xenografted B6D2F1 mouse at 10 mg/kg, ip relative to control; assay type: functional; conditions: route intraperitoneal
In short: (§2)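 Mice grafted with L1210 leukaemia cells on day 0, then dosed i.p. four times weekly on days 1-4 and 8-11. Five mice per group. Outcome is %T/C, the median survival of treated over control. Kruskal-Wallis test followed by Dunn comparisons against control.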

L1210 [8] = test: Antitumor activity in L1210 cells xenografted B6D2F1 mouse at 20 mg/kg, ip relative to control; assay type: functional; conditions: route intraperitoneal; in short: as §2
L1210 [9] = test: Antitumor activity in L1210 cells xenografted B6D2F1 mouse at 40 mg/kg, ip relative to control; assay type: functional; conditions: route intraperitoneal; in short: as §2
L1210 [10] = test: Antitumor activity in L1210 cells xenografted B6D2F1 mouse at 80 mg/kg, ip relative to control; assay type: functional; conditions: route intraperitoneal; in short: as §2
L1210 [11] = test: Antitumor activity in L1210 cells xenografted B6D2F1 mouse at 120 mg/kg, ip relative to control; assay type: functional; conditions: route intraperitoneal; in short: as §2
Mus musculus [12] = test: Hematotoxicity in B6D2F1 mouse assessed as platelet count at 5 mg/kg, iv; assay type: organism-based; design: dose 5 mg/kg, route intravenous; conditions: in vivo
Mus musculus [13] = test: Hematotoxicity in B6D2F1 mouse assessed as platelet count at 10 mg/kg, iv; assay type: organism-based; design: dose 10 mg/kg, route intravenous; conditions: in vivo
Mus musculus [14] = test: Hematotoxicity in B6D2F1 mouse assessed as WBC count at 10 mg/kg, iv; assay type: organism-based; design: dose 10 mg/kg, route intravenous; conditions: in vivo
Mus musculus [15] = test: Hematotoxicity in B6D2F1 mouse assessed as RBC count at 5 mg/kg, iv; assay type: organism-based; design: dose 5 mg/kg, route intravenous; conditions: in vivo
Mus musculus [16] = test: Hematotoxicity in B6D2F1 mouse assessed as RBC count at 10 mg/kg, iv; assay type: organism-based; design: dose 10 mg/kg; conditions: in vivo
Mus musculus [17] = test: Hematotoxicity in B6D2F1 mouse assessed as WBC count at 5 mg/kg, iv; assay type: organism-based; design: dose 5 mg/kg, route intravenous; conditions: in vivo
Mus musculus [18] = test: Hematotoxicity in B6D2F1 mouse assessed as RBC count at 10 mg/kg, po; assay type: organism-based; design: dose 10 mg/kg, route oral; conditions: in vivo
Mus musculus [19] = test: Hematotoxicity in B6D2F1 mouse assessed as RBC count at 20 mg/kg, po; assay type: organism-based; design: dose 20 mg/kg, route oral; conditions: in vivo
Mus musculus [20] = test: Hematotoxicity in B6D2F1 mouse assessed as RBC count at 40 mg/kg, po; assay type: organism-based; design: dose 40 mg/kg, route oral; conditions: in vivo
Mus musculus [21] = test: Hematotoxicity in B6D2F1 mouse assessed as WBC count at 10 mg/kg, po; assay type: organism-based; design: dose 10 mg/kg, route oral; conditions: in vivo
Mus musculus [22] = test: Hematotoxicity in B6D2F1 mouse assessed as WBC count at 20 mg/kg, po; assay type: organism-based; design: dose 20 mg/kg, route oral; conditions: in vivo
Mus musculus [23] = test: Hematotoxicity in B6D2F1 mouse assessed as WBC count at 40 mg/kg, po; assay type: organism-based; design: dose 40 mg/kg, route oral; conditions: in vivo
Mus musculus [24] = test: Toxicity in B6D2F1 mouse at 120 mg/kg, ip; assay type: organism-based; design: dose 120 mg/kg, route intraperitoneal; conditions: in vivo
In short: (§3)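 Healthy female B6D2F1 mice, 10 per group, dosed i.p. in DMSO/saline (5:95 v/v) three times weekly for five weeks at two levels set relative to MTD; sacrificed 3 days after final dose; platelet, RBC and WBC counted by Coulter counter.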

Mus musculus [25] = test: Hematotoxicity in ip dosed B6D2F1 mouse assessed as decrease in platelet count; assay type: organism-based; conditions: in vivo
In short: (§4)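 Healthy female B6D2F1 mice, 10 per group, dosed i.p. three times weekly for five weeks at two dose levels set relative to MTD. Vehicle DMSO/saline 5:95 v/v. Killed 3 days after the last dose; blood platelet, RBC and WBC counts taken with a Coulter counter.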

Mus musculus [26] = test: Hematotoxicity in ip dosed B6D2F1 mouse assessed as decrease in RBC count; assay type: organism-based; conditions: in vivo; in short: as §4
Mus musculus [27] = test: Hematotoxicity in B6D2F1 mouse assessed as RBC count at 2.5 mg/kg, po; assay type: organism-based; design: dose 2.5 mg/kg, route oral; conditions: in vivo
Mus musculus [28] = test: Hematotoxicity in B6D2F1 mouse assessed as RBC count at 5 mg/kg, po; assay type: organism-based; design: dose 5 mg/kg, route oral; conditions: in vivo
L1210 [29] = test: Antitumor activity in L1210 cells xenografted B6D2F1 mouse at 5 mg/kg, ip relative to control; assay type: functional; conditions: route intraperitoneal; in short: as §2
Mus musculus [30] = test: Hematotoxicity in B6D2F1 mouse assessed as platelet count at 2.5 mg/kg, iv; assay type: organism-based; design: dose 2.5 mg/kg, route intravenous; conditions: in vivo
Mus musculus [31] = test: Hematotoxicity in B6D2F1 mouse assessed as RBC count at 2.5 mg/kg, iv; assay type: organism-based; design: dose 2.5 mg/kg, route intravenous; conditions: in vivo
Mus musculus [32] = test: Hematotoxicity in B6D2F1 mouse assessed as WBC count at 2.5 mg/kg, iv; assay type: organism-based; design: dose 2.5 mg/kg, route intravenous; conditions: in vivo
Mus musculus [33] = test: Hematotoxicity in B6D2F1 mouse assessed as platelet count at 2.5 mg/kg, po; assay type: organism-based; design: dose 2.5 mg/kg, route oral; conditions: in vivo
Mus musculus [34] = test: Hematotoxicity in B6D2F1 mouse assessed as platelet count at 5 mg/kg, po; assay type: organism-based; design: dose 5 mg/kg, route oral; conditions: in vivo
Mus musculus [35] = test: Hematotoxicity in B6D2F1 mouse assessed as WBC count at 2.5 mg/kg, po; assay type: organism-based; design: dose 2.5 mg/kg, route oral; conditions: in vivo
Mus musculus [36] = test: Hematotoxicity in B6D2F1 mouse assessed as WBC count at 5 mg/kg, po; assay type: organism-based; design: dose 5 mg/kg, route oral; conditions: in vivo
Mus musculus [37] = test: Toxicity in B6D2F1 mouse at 40 mg/kg, ip; assay type: organism-based; design: dose 40 mg/kg, route intraperitoneal; conditions: in vivo
Mus musculus [38] = test: Toxicity in B6D2F1 mouse at 80 mg/kg, ip; assay type: organism-based; design: dose 80 mg/kg, route intraperitoneal; conditions: in vivo; in short: as §3
Homo sapiens = species on record: Homo sapiens; test: Inhibition of human topoisomerase 2 at 50 uM by plasmid linearization assay

With CN(C)CCN1C(=O)c2cccc3cc(/N=C\c4cc(O)ccc4O)cc(c23)C1=O the Activity (Mus musculus [1]) was 909 10^3 /uL, the Activity (Mus musculus [2]) was 1007 10^3 /uL and the Activity (Mus musculus [3]) was 1033 10^3 /uL. The IC50 ([4]; hs 683) was over 10 µM, the IC50 ([5]; u-373mg atcc) was 7.8 µM and the IC50 (HCT-15; hct-15) was over 10 µM. For the same compound, the IC50 (LoVo; lovo) was 8.4 µM, the IC50 (A549; a549) was 9.1 µM and the IC50 (MCF7; mcf7) was over 10 µM. The MTD [6] was over 160 mg/kg, the Activity (L1210 [7]) was 151% and the Activity (L1210 [8]) was 148%. For the same compound, the Activity (L1210 [9]) was 232%, the Activity (L1210 [10]) was over 300% and the Activity (L1210 [11]) was 42%. The Activity (Mus musculus [12]) was 498 10^3 /uL, the Activity (Mus musculus [13]) was 443 10^3 /uL and the Activity (Mus musculus [14]) was 3.05 10^3 /uL. For the same compound, the Activity (Mus musculus [15]) was 9.48 10^6 /uL, the Activity (Mus musculus [16]) was 9.54 10^6 /uL and the Activity (Mus musculus [17]) was 3.09 10^3 /uL. For the same compound, the Activity (Mus musculus [18]) was 10.22 10^6 /uL, the Activity (Mus musculus [19]) was 9.92 10^6 /uL and the Activity (Mus musculus [20]) was 7.87 10^6 /uL. For the same compound, the Activity (Mus musculus [21]) was 2.36 10^3 /uL, the Activity (Mus musculus [22]) was 2.17 10^3 /uL and the Activity (Mus musculus [23]) was 4.07 10^3 /uL. For the same compound, the Activity (Mus musculus [24]) was “Toxic”, the Activity (Mus musculus [25]) was “Toxic” and the Activity (Mus musculus [26]) was “Toxic”.
In the case of CC(=O)Nc1cc2c3c(cccc3c1)C(=O)N(CCN(C)C)C2=O, the Activity (Mus musculus [1]) is reported as 922 10^3 /uL, the Activity (Mus musculus [27]) is reported as 10.01 10^6 /uL and the Activity (Mus musculus [28]) is reported as 10.25 10^6 /uL. For the same compound, the IC50 ([4]; Homo sapiens, Hs 683, 72 h) was over 10 µM, the IC50 ([5]; Homo sapiens, U373 MG, 72 h) was 9 µM and the IC50 (HCT-15; Homo sapiens, HCT-15, 72 h) was 7.8 µM. For the same compound, the IC50 (LoVo; Homo sapiens, LoVo, 72 h) was over 10 µM, the IC50 (A549; Homo sapiens, A549, 72 h) was over 10 µM and the IC50 (MCF7; Homo sapiens, MCF7, 72 h) was over 10 µM. It also gave an MTD [6] of 40 mg/kg, an Activity (L1210 [29]) of 111% and an Activity (L1210 [7]) of 149%. For the same compound, the Activity (L1210 [8]) was over 300%, the Activity (L1210 [9]) was 48% and the Activity (L1210 [10]) was 47%. For the same compound, the Activity (Mus musculus [30]) was 470 10^3 /uL, the Activity (Mus musculus [12]) was 351 10^3 /uL and the Activity (Mus musculus [31]) was 9.74 10^6 /uL. For the same compound, the Activity (Mus musculus [15]) was 9.59 10^6 /uL, the Activity (Mus musculus [32]) was 3.97 10^3 /uL and the Activity (Mus musculus [17]) was 2.5 10^3 /uL. The Activity (Mus musculus [33]) was 961 10^3 /uL, the Activity (Mus musculus [34]) was 968 10^3 /uL and the Activity (Mus musculus [18]) was 9.64 10^6 /uL. The Activity (Mus musculus [35]) was 2.66 10^3 /uL, the Activity (Mus musculus [36]) was 2.74 10^3 /uL and the Activity (Mus musculus [21]) was 2.66 10^3 /uL. For the same compound, the Activity (Mus musculus [37]) was “Toxic”, the Activity (Mus musculus [38]) was “Toxic” and the Activity (Homo sapiens) was “Active”.
